Test results published in ChEMBL document CHEMBL1155222, “Synthesis and anticancer activity of N-bis(trifluoromethyl)alkyl-N'-thiazolyl and N-bis(trifluoromethyl)alkyl-N'-benzothiazolyl ureas” (2009).

Experiments:
Format in all cases: functional
SF-539 = test: Anticancer activity against human SF539 cells after 48 hrs by sulforhodamine B assay; conditions: SF-539, 48 h
Outline: (§1)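 NCI 60-cell-line screen. Cells grown in RPMI 1640 with 5% FBS and 2 mM L-glutamine, plated at 5000–40,000 cells/well, and preincubated 24 h at 37 °C under 5% CO2. Compounds were taken from DMSO stocks and tested at five final concentrations, 10^-4 to 10^-8 M, for 48 h. Cells were TCA-fixed, stained with 0.4% SRB, and read at 515 nm. GI50, TGI and LC50 were derived as log molar values.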

A498 = test: Anticancer activity against human A498 cells after 48 hrs by sulforhodamine B assay; conditions: A498, 48 h; outline: as §1
T47D = test: Anticancer activity against human T47D cells after 48 hrs by sulforhodamine B assay
Outline: (§2)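 NCI 60-cell-line panel; cells grown in RPMI 1640 with 5% FBS and 2 mM L-glutamine, plated at 5000–40,000 cells/well and preincubated 24 h at 37 °C, 5% CO2. Compounds came from DMSO stocks diluted in medium with gentamicin and were tested at five final concentrations, 10^-4 to 10^-8 M, for 48 h. Cells were fixed with TCA, stained with SRB and read at 515 nm. GI50, TGI and LC50 were derived as log molar values.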

UO-31 = test: Anticancer activity against human UO31 cells after 48 hrs by sulforhodamine B assay; conditions: UO-31, 48 h; outline: as §2
NCI-H226 = test: Anticancer activity against human NCI-H226 cells after 48 hrs by sulforhodamine B assay; conditions: NCI-H226, 48 h; outline: as §1
HCT-116 = test: Anticancer activity against human HCT116 cells after 48 hrs by sulforhodamine B assay; conditions: HCT-116, 48 h; outline: as §1
IGROV-1 = test: Anticancer activity against human IGROV1 cells after 48 hrs by sulforhodamine B assay; conditions: IGROV-1, 48 h; outline: as §1
SF-268 = test: Anticancer activity against human SF268 cells after 48 hrs by sulforhodamine B assay; conditions: SF-268, 48 h; outline: as §1
OVCAR-8 = test: Anticancer activity against human OVCAR8 cells after 48 hrs by sulforhodamine B assay; conditions: OVCAR-8, 48 h; outline: as §1
CAKI-1 = test: Anticancer activity against human Caki1 cells after 48 hrs by sulforhodamine B assay; conditions: CAKI-1, 48 h; outline: as §1
MDA-MB-231 = test: Anticancer activity against human MDA-MB-231 cells after 48 hrs by sulforhodamine B assay; conditions: MDA-MB-231, 48 h; outline: as §1
CCRF-CEM = test: Anticancer activity against human CCRF-CEM cells after 48 hrs by sulforhodamine B assay; outline: as §1
786-0 = test: Anticancer activity against human 786-0 cells after 48 hrs by sulforhodamine B assay; conditions: 786-0, 48 h; outline: as §1
SN12C = test: Anticancer activity against human SN12C cells after 48 hrs by sulforhodamine B assay; outline: as §2
MDA-MB-435 = test: Anticancer activity against human MDA-MB-435 cells after 48 hrs by sulforhodamine B assay; conditions: MDA-MB-435, 48 h; outline: as §1
HT-29 = test: Anticancer activity against human HT-29 cells after 48 hrs by sulforhodamine B assay; conditions: HT-29, 48 h; outline: as §1
SNB-75 = test: Anticancer activity against human SNB75 cells after 48 hrs by sulforhodamine B assay; conditions: SNB-75, 48 h; outline: as §2
RXF 393 = test: Anticancer activity against human RXF393 cells after 48 hrs by sulforhodamine B assay; conditions: RXF 393, 48 h; outline: as §1
MOLT-4 = test: Anticancer activity against human MOLT4 cells after 48 hrs by sulforhodamine B assay; conditions: MOLT-4, 48 h; outline: as §1
PC-3 = test: Anticancer activity against human PC3 cells after 48 hrs by sulforhodamine B assay; conditions: PC-3, 48 h; outline: as §1
NCI-H522 = test: Anticancer activity against human NCI-H522 cells after 48 hrs by sulforhodamine B assay; conditions: NCI-H522, 48 h; outline: as §1
OVCAR-5 = test: Anticancer activity against human OVCAR5 cells after 48 hrs by sulforhodamine B assay; conditions: OVCAR-5, 48 h; outline: as §1
K562 = test: Anticancer activity against human K562 cells after 48 hrs by sulforhodamine B assay; conditions: K562, 48 h; outline: as §1
SK-MEL-5 = test: Anticancer activity against human SK-MEL-5 cells after 48 hrs by sulforhodamine B assay; conditions: SK-MEL-5, 48 h; outline: as §1
UACC-62 = test: Anticancer activity against human UACC62 cells after 48 hrs by sulforhodamine B assay; conditions: UACC-62, 48 h; outline: as §2
EKVX = test: Anticancer activity against human EKVX cells after 48 hrs by sulforhodamine B assay; outline: as §1
M14 = test: Anticancer activity against human M14 cells after 48 hrs by sulforhodamine B assay; conditions: M14, 48 h; outline: as §1
ACHN = test: Anticancer activity against human ACHN cells after 48 hrs by sulforhodamine B assay; outline: as §1
HCT-15 = test: Anticancer activity against human HCT15 cells after 48 hrs by sulforhodamine B assay; conditions: HCT-15, 48 h; outline: as §1
SK-OV-3 = test: Anticancer activity against human SKOV3 cells after 48 hrs by sulforhodamine B assay; conditions: SK-OV-3, 48 h; outline: as §1
LOX IMVI = test: Anticancer activity against human LOXIMVI cells after 48 hrs by sulforhodamine B assay; outline: as §1
UACC-257 = test: Anticancer activity against human UACC257 cells after 48 hrs by sulforhodamine B assay; conditions: UACC-257, 48 h; outline: as §2
SK-MEL-2 = test: Anticancer activity against human SK-MEL-2 cells after 48 hrs by sulforhodamine B assay; conditions: SK-MEL-2, 48 h; outline: as §1
COLO 205 = test: Anticancer activity against human COLO205 cells after 48 hrs by sulforhodamine B assay; conditions: COLO 205, 48 h; outline: as §1
OVCAR-3 = test: Anticancer activity against human OVCAR-3 cells after 48 hrs by sulforhodamine B assay; conditions: OVCAR-3, 48 h; outline: as §1
[1] = Anticancer activity against human Hs 578T cells after 48 hrs by sulforhodamine B assay; outline: as §1
BT-549 = test: Anticancer activity against human BT549 cells after 48 hrs by sulforhodamine B assay; conditions: BT-549, 48 h; outline: as §1
NCI/ADR-RES = test: Anticancer activity against human NCI/ADR-RES cells after 48 hrs by sulforhodamine B assay; outline: as §1
U-251 = test: Anticancer activity against human U251 cells after 48 hrs by sulforhodamine B assay; conditions: U-251, 48 h; outline: as §2
MCF7 = test: Anticancer activity against human MCF7 cells after 48 hrs by sulforhodamine B assay; conditions: MCF7, 48 h; outline: as §1
A549 = test: Anticancer activity against human A549 cells after 48 hrs by sulforhodamine B assay; conditions: A549, 48 h; outline: as §1
HOP-92 = test: Anticancer activity against human HOP92 cells after 48 hrs by sulforhodamine B assay; conditions: HOP-92, 48 h; outline: as §1
OVCAR-4 = test: Anticancer activity against human OVCAR4 cells after 48 hrs by sulforhodamine B assay; conditions: OVCAR-4, 48 h; outline: as §1
SK-MEL-28 = test: Anticancer activity against human SK-MEL-28 cells after 48 hrs by sulforhodamine B assay; conditions: SK-MEL-28, 48 h; outline: as §1

`CNC(=O)Nc1ccccc1` showed a GI50 (SF-539) of 100 µM, a GI50 (A498) of 100 µM and a GI50 (T47D) of 100 µM. It also gave a GI50 (UO-31) of 100 µM, a GI50 (NCI-H226) of 100 µM and a GI50 (HCT-116) of 100 µM. It also gave a GI50 (IGROV-1) of 100 µM, a GI50 (SF-268) of 100 µM and a GI50 (OVCAR-8) of 100 µM. It also gave a GI50 (CAKI-1) of 100 µM, a GI50 (MDA-MB-231) of 100 µM and a GI50 (CCRF-CEM) of 100 µM. It also gave a GI50 (786-0) of 100 µM, a GI50 (SN12C) of 100 µM and a GI50 (MDA-MB-435) of 100 µM. For the same compound, the GI50 (HT-29) was 100 µM, the GI50 (SNB-75) was 74.1 µM and the GI50 (RXF 393) was 100 µM. For the same compound, the GI50 (MOLT-4) was 100 µM, the GI50 (PC-3) was 100 µM and the GI50 (NCI-H522) was 100 µM. It also gave a GI50 (OVCAR-5) of 100 µM, a GI50 (K562) of 100 µM and a GI50 (SK-MEL-5) of 100 µM. It also gave a GI50 (UACC-62) of 100 µM, a GI50 (EKVX) of 100 µM and a GI50 (M14) of 100 µM. The GI50 (ACHN) was 100 µM, the GI50 (HCT-15) was 100 µM and the GI50 (SK-OV-3) was 100 µM. The GI50 (LOX IMVI) was 100 µM, the GI50 (UACC-257) was 100 µM and the GI50 (SK-MEL-2) was 100 µM. It also gave a GI50 (COLO 205) of 100 µM, a GI50 (OVCAR-3) of 100 µM and a GI50 [1] of 100 µM. It also gave a GI50 (BT-549) of 100 µM, a GI50 (NCI/ADR-RES) of 100 µM and a GI50 (U-251) of 100 µM. It also gave a GI50 (MCF7) of 100 µM, a GI50 (A549) of 100 µM and a GI50 (HOP-92) of 100 µM. For the same compound, the GI50 (OVCAR-4) was 100 µM and the GI50 (SK-MEL-28) was 100 µM.
`CCC(NC(=O)Nc1nccs1)(C(F)(F)F)C(F)(F)F` gave a GI50 (SF-539) of over 100 µM, a GI50 (A498) of 46.8 µM and a GI50 (T47D) of 38.9 µM. For the same compound, the GI50 (UO-31) was 95.5 µM, the GI50 (NCI-H226) was 70.8 µM and the GI50 (HCT-116) was 46.8 µM. For the same compound, the GI50 (IGROV-1) was over 100 µM, the GI50 (SF-268) was 60.3 µM and the GI50 (OVCAR-8) was 53.7 µM. The GI50 (CAKI-1) was 83.2 µM, the GI50 (MDA-MB-231) was 85.1 µM and the GI50 (CCRF-CEM) was 19.5 µM. The GI50 (786-0) was over 100 µM, the GI50 (SN12C) was 55 µM and the GI50 (MDA-MB-435) was 61.7 µM. For the same compound, the GI50 (HT-29) was 41.7 µM, the GI50 (SNB-75) was 19.5 µM and the GI50 (RXF 393) was 83.2 µM. For the same compound, the GI50 (MOLT-4) was 30.9 µM, the GI50 (PC-3) was 0.0794 µM and the GI50 (NCI-H522) was 38 µM. The GI50 (OVCAR-5) was over 100 µM, the GI50 (K562) was 34.7 µM and the GI50 (SK-MEL-5) was 33.9 µM. The GI50 (UACC-62) was 40.7 µM, the GI50 (EKVX) was 35.5 µM and the GI50 (M14) was 38 µM. It also gave a GI50 (ACHN) of 61.7 µM, a GI50 (HCT-15) of 53.7 µM and a GI50 (SK-OV-3) of over 100 µM. The GI50 (LOX IMVI) was 72.4 µM, the GI50 (UACC-257) was 32.4 µM and the GI50 (SK-MEL-2) was 20 µM. It also gave a GI50 (COLO 205) of 74.1 µM, a GI50 (OVCAR-3) of 61.7 µM and a GI50 [1] of 52.5 µM. For the same compound, the GI50 (BT-549) was 40.7 µM, the GI50 (NCI/ADR-RES) was 29.5 µM and the GI50 (U-251) was 40.7 µM. For the same compound, the GI50 (MCF7) was 42.7 µM, the GI50 (A549) was 44.7 µM and the GI50 (HOP-92) was 60.3 µM. The GI50 (OVCAR-4) was 83.2 µM and the GI50 (SK-MEL-28) was 72.4 µM.
